rCAG RNA binder – binders of r(CAG) RNA repeats, primary screen, biochemical, fluorescence. r(CAG) RNA repeat, TO-PRO-1 dye displacement fluorescence. inhibition, % at 3 µM. hit rate 1.3% among 370,000. AID 651821, 2012;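 active = inhibition above the plate cutoff, the mean of all test compounds on that plate plus 3 SD, cut at about 35% in these data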;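 also: 0% = DMSO alone and 100% = 100 µM mitoxantrone as full dye displacement; higher means more dye released from RNA so lower well fluorescence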
SIAE inh – human SIAE inhibitors, primary screen, biochemical, fluorescence polarization, FP-Rh probe, 1536-well HTS. Sialate O-acetylesterase (Homo sapiens), Q9HAT2. SIAE FP-Rh probe binding. hit rate 0.69% among 370,000. AID 1053197, 2014. inhibition, % at 9.66 µM;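 active = inhibition above a cutoff: mean of compounds within the control limits plus 3 SD of those, cut at about 17% in these data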;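 also: 0% = plate median of compound wells and 100% = probe without SIAE protein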
ABHD4 inh – ABHD4 inhibitors, primary screen, biochemical, fluorescence polarization, mouse | (Lyso)-N-acylphosphatidylethanolamine lipase (Mus musculus), Q8VD66 | AID 720543, 2013 | purified mABHD4, FP-Rh probe fluorescence polarization | inhibition, % at 8.92 µM | hit rate 0.54% among 370,000;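 active = inhibition exceeding the mean over every tested compound plus 3 SD, cut at about 30% in these data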;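 also: 0% = plate median of compound wells and 100% = S159A mutant with DMSO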
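Assay system: Wild-type mouse ABHD4 protein | Medium: HEPES pH 7.0 buffer, 150 mM NaCl, 0.01% Pluronic F-127 | Incubation: Enzyme–compound pre-incubation 45 min, then probe 60 min, both 25 °C | Technique: Fluorescence polarization with parallel and perpendicular emission, 525/598 nm | Evaluation: % inhibition of FP-Rh probe binding versus controls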
TCR CD3 inh – inhibitors of human TCR-CD3 interaction, primary screen, biochemical, fluorescence, TAMRA-labeled TCR probe; T-cell receptor (TCR); inhibition, % at 9.4 µM; hit rate 0.37% among 360,000; in the data active = inhibition above about 19%;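 also: recombinant mutant TCR 2C K166C tagged with TAMRA read by polarization; 0% = receptor in buffer alone and 100% = receptor with positive control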
PRMT1 inh – PRMT1 methyltransferase inhibitors, primary screen, biochemical, fluorescence polarization. AID 652257, 2013. hit rate 1.3% among 370,000. recombinant PRMT1, activity-based probe fluorescence polarization. inhibition, % at 2.79 µM. Protein arginine N-methyltransferase 1 (Homo sapiens), Q99873;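 active = inhibition above about 21% made by adding two undisclosed values, limit read from the data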
Target sequence (Q99873 whole entry, looked up): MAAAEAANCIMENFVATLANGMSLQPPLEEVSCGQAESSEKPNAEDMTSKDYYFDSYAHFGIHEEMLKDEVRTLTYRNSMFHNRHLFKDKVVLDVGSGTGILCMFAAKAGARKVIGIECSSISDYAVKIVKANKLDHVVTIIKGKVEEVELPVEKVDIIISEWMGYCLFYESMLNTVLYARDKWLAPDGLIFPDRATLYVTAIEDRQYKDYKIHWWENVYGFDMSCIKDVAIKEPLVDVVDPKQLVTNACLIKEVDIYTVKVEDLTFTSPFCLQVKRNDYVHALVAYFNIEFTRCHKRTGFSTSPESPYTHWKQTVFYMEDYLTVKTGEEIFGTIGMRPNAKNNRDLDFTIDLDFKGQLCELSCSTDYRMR
PRMT1 confirm – PRMT1 methyltransferase inhibitors, confirmation, biochemical, fluorescence polarization, triplicate; shares compounds with PRMT1 inh; recombinant His-PRMT1, activity-based probe fluorescence polarization; inhibition, % at 2.79 µM; hit rate 42% among 3,300; AID 687036, 2013;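 active = mean inhibition across replicates above the hit cutoff derived for the earlier primary screen, cut at about 22% in these data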
* marks the source's active call; other numbers are inactive results; . = not tested or not shown. In the library only some 3.3% were active in any assay of this set; here they are far more common.

SMILES	rCAG RNA binder	SIAE inh	ABHD4 inh	TCR CD3 inh	PRMT1 inh	PRMT1 confirm
Cc1cc(C)cc(-n2c3nc4ccccc4nc3c3c(=O)n(Cc4ccco4)cnc32)c1	24	-11	-18	-3	52*	18
O=c1c2ccccc2sn1-c1nccs1	5	-2	10	-1	97*	88*
Cc1cc(C)c2ccc(=S)[nH]c2n1	1	6	-6	3	38*	16
CC(C)CNC(=O)CC1Oc2ccccc2NC1=O (stereo unspecified)	-1	-1	3	.	4	.
CCn1c(C(=O)N2CCc3ccccc3C2)cc2sccc21	8	11	-4	-7	25*	13
c1ccc(Cn2c(SCC3CCCCC3)nnc2-c2cccnc2)cc1	-2	2	-2	.	46*	-4
O=C1NC(=O)/C(=C\c2ccc(N3CCOCC3)o2)N1	-1	6	6	2	30*	12
CCOc1ccc(N2C(=O)CC(NCCc3c[nH]c4ccccc34)C2=O)cc1 (stereo unspecified)	0	7	5	-1	31*	14
COc1ccc(NS(=O)(=O)c2cc([N+](=O)[O-])ccc2N/N=C\c2c(C)[nH]c3ccccc23)cc1	7	6	6	-5	-2	.
O=C(Nc1cccc(S(=O)(=O)Nc2ccccc2F)c1)c1ccc2ccccc2n1	31	-12	-17	-1	43*	12
Cn1nc(-c2ccc(OCC(N)=O)cc2)c2ccccc2c1=O	-2	0	2	-1	1	.
COc1ccc(CN2C(=O)CSCCC2(C)c2nnnn2-c2c(C)cccc2C)cc1 (stereo unspecified)	3	3	6	.	3	.
O=C(CC(SCCO)c1ccc(F)cc1)c1ccco1 (stereo unspecified)	0	-1	-1	5	33*	30*
O=C(O)CN1C(=O)C=CC1=O	2	1	2	6	64*	75*
CCOC(=O)CNC(=O)CSc1nnc(-c2ccc(C(C)(C)C)cc2)n1-c1ccc(Cl)cc1	3	-1	-6	.	-2	.
Cc1ccc(C(=O)Nc2cccc3[nH]c(C(F)(F)F)nc23)cc1	3	-4	-7	6	-6	.
COc1ccccc1NS(=O)(=O)c1cc(NC(=O)c2sccc2C)ccc1N1CCCC1	12	-8	-19	7	66*	84*
Cc1ccc(N2C(=O)CC(Sc3ccccc3C(=O)O)C2=O)cc1 (stereo unspecified)	1	7	-1	-8	86*	24*
CCCCCC(=O)NC1CCCCN(Cc2ccc(C)cc2)C1=O (stereo unspecified)	-1	-6	4	.	2	.
COC(=O)[C@]12C[C@H](CC(=O)NCCCCc3ccccc3)C(=O)N(CCc3ccc(OC)c(OC)c3)C1=C[C@H](C(C)C)O[C@@H]2C1CC1	5	-3	1	.	-1	.
Cc1ccc(S(=O)(=O)/N=S(/c2ccccc2)C(C)C)cc1 (stereo unspecified)	-2	6	-4	-7	35*	70*
Cc1ccc(N=Nc2c(N)nn3c(C)cc(C)nc23)cc1	5	-2	3	0	1	.
COC(=O)[C@H]1C[C@@]2(N3CCCCC3)c3ccccc3N[C@H]2N1S(=O)(=O)c1ccc(C)cc1	5	0	0	.	0	.
CCN(C(=O)CSc1nnc(-c2ccc(OC)cc2)n1N)c1c(N)n(Cc2ccccc2)c(=O)[nH]c1=O	0	6	8	-1	36*	28*
Cc1nc2cc(C(=O)N3CCN(C(=O)C(Cl)Cl)CC3)ccc2n1C1CCCC1	9	-1	7	.	1	.
SMILES	rCAG RNA binder	SIAE inh	ABHD4 inh	TCR CD3 inh	PRMT1 inh	PRMT1 confirm
CSC1=C(C#N)C2(CCCCC2)C(C(=O)Nc2ccccc2)=C(C)N1	11	-9	-13	-1	7	.
Cc1cccc(NC(=O)CN2C(=O)N/C(=C/c3ccc(C)o3)C2=O)c1	32	6	12	-2	65*	50*
Cc1nn(-c2ccccc2)c(Cl)c1C1C(C#N)=C(N)Oc2c1c(C)nn2-c1ccccc1 (stereo unspecified)	6	-3	12	-4	1	.
Cc1ccc(-c2ccc(CCC(=O)O)o2)cc1	2	3	8	-4	40*	40*
C=CC(C)n1c(Br)nc2c1c(=O)[nH]c(=O)n2C (stereo unspecified)	-2	5	3	2	-5	.
O=C(O)c1ccccc1Nc1cc(Cl)c2nonc2c1[N+](=O)[O-]	5	-5	11	-5	62*	48*
COc1ccccc1NS(=O)(=O)c1cc(NC(=S)NCCN2CCOCC2)ccc1N1CCOCC1	3	0	-3	4	36*	57*
O=C(CCS(=O)(=O)c1ccccc1)Nc1ccc(F)cc1F	5	-5	-2	.	-2	.
COc1ccc(-c2nn(-c3ccccc3)cc2C=O)cc1[N+](=O)[O-]	2	-8	0	-7	2	.
Cc1ccc(N=Nc2c(N)n[nH]c2N)cc1	4	4	2	0	-2	.
CCOc1ccc(N2C(=O)CC(NCCNc3ccc([N+](=O)[O-])cn3)C2=O)cc1 (stereo unspecified)	5	-3	-8	-3	49*	7
c1ccc(C2CCC3(CC2)CCC3NCc2cccs2)cc1 (stereo unspecified)	.	-4	3	.	2	.
O=S1(=O)c2ccc(N3CCCC3)cc2Oc2ccccc2CN1Cc1cn(Cc2ccccc2C(F)(F)F)nn1	16	2	1	.	2	.
N#CC1=C(N)NC(=S)C(C(N)=O)C1c1ccc([N+](=O)[O-])cc1 (stereo unspecified)	2	6	6	0	67*	12
Cc1ccc2nc(N3C(=O)C(O)=C(C(=O)c4ccco4)C3c3cccs3)sc2c1 (stereo unspecified)	31	0	11	2	35*	12
Clc1ccc(-c2nc3nc4ccccc4nc3n2Cc2ccco2)cc1	4	-12	-9	-4	27*	13
CCn1c(SCC(=O)Nc2cccc(NC(C)=O)c2)nnc1-c1ccco1	2	-5	1	2	-1	.
Cc1cccc(N2C(=O)CC(Sc3ncn[nH]3)C2=O)c1 (stereo unspecified)	11	3	3	-5	58*	55*
COCCN(C(=O)CSc1nncn1-c1ccccc1)c1c(N)n(Cc2ccccc2)c(=O)[nH]c1=O	-3	-2	-3	-4	4	.
O=C(O)CN1C(=O)C2C3CC(C2C1=O)C1C(c2ccc(F)cc2)c2sc(=O)[nH]c2SC31 (stereo unspecified)	19	2	-4	4	37*	22*
COC(=O)[C@H](CC(C)C)N1Cc2nnn(CC3CCCCC3)c2-c2ccccc2S1(=O)=O	3	-3	5	.	1	.
COc1cc(N2C(=O)C=CC2=O)ccc1N1C(=O)C=CC1=O	8	-2	5	5	91*	87*

Screening results: PubChem, The Scripps Research Institute Molecular Screening Center
